Source: BindingDB's records for doi:10.1021/acsmedchemlett.0c00544 (Peking University Health Science Center, 2021)

Key:
[1] = target: T1, Signal transducer and activator of transcription 3 (Homo sapiens, UniProt P40763); assay: Inhibition of IL-6 induced STAT3 transcriptional activity in human HEK-Blue IL-6 cells assessed as secreted embryonic alkaline phosphatase reporter gene expression measured after 20 hrs by microplate reader
In short: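 HEK-Blue IL-6 reporter cells were treated for 20 h. IL-6/JAK/STAT3 pathway activity was quantified from secreted SEAP using a detection reagent, with parallel MTT viability. Values are averages of three independent experiments.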

[2] = target: T1, Signal transducer and activator of transcription 3; assay: Inhibition of IL-6 induced STAT3 transcriptional activity in human HEK-Blue IL-6 cells assessed as secreted embryonic alkaline phosphatase reporter gene expression by microplate reader
In short: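 HEK-Blue IL-6 reporter cells were treated for 20 h, and STAT3 pathway activity was quantified from secreted SEAP using a detection reagent. […] Values are averages of three independent experiments.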

T1 sequence (P40763 whole entry): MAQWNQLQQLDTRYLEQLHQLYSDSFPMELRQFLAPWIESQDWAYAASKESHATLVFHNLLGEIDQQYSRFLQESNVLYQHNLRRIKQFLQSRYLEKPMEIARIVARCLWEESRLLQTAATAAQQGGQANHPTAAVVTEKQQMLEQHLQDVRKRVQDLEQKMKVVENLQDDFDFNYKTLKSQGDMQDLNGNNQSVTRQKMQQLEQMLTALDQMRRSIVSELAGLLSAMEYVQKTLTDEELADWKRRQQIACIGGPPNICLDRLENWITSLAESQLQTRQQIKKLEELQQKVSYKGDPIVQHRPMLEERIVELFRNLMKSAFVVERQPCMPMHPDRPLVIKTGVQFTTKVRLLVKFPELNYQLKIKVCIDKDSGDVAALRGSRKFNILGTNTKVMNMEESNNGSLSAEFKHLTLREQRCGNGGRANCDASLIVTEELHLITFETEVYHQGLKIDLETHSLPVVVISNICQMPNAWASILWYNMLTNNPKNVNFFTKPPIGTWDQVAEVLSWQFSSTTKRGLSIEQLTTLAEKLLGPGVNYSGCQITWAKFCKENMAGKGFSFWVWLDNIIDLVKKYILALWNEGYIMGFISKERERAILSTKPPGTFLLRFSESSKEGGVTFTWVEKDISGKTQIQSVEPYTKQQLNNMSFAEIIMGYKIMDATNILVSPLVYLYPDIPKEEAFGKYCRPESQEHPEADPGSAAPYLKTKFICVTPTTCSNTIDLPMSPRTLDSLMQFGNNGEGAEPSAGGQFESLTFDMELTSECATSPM

| SMILES | IC50 [1] [µM] | IC50 [2] [µM] |
| --- | --- | --- |
| C[C@H](NC(=O)/C(C#N)=C/c1cccc(Br)n1)c1ccccc1 [Wp 1066] | 2.5 | 1.79 |
| CC(=O)Oc1ccccc1C(=O)Nc1ncc([N+](=O)[O-])s1 [Alinia] | 9.8 | 9.98 |
